# TNAP act DEA: human TNAP enzyme activators, primary screen, biochemical, luminescent, intermediate phosphate acceptor level; Alkaline phosphatase, tissue-nonspecific isozyme (Homo sapiens), P05186; purified TNAP, CDP-star luminescence, 100 mM DEA, 30 min; hits give high values; scale: 0 levamisole-inhibited, 1 vehicle-only enzyme; activation factor at 20 µM; 64,000 tested, under 10 active; AID 813, 2007;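 active = activation factor of at least 2 at 20 µM, relative to controls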
# AP ELISA ortho: alternative complement pathway inhibitors, primary screen, biochemical, ELISA, human serum, orthogonally pooled compounds; LPS-coated ELISA, C3 deposition; tested in compound mixtures; inhibition, % at 5 µM; 0.08% of 62,000 active; AID 1235, 2008;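 active = inhibition above 30% in each of the two pooled mixtures holding the compound, so the lower value exceeds 30%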;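 also: 0% = serum in Mg-EGTA without compound and 100% = EDTA serum blank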
#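 Assay system: human serum alternative complement pathway, C3 deposition on LPS-coated wells; Dosing: 5 µM per compound in ten-compound mixtures; Detection: Anti-C3 ELISA, OD 450 nm; Buffer or medium: Mg2+-EGTA GVB++ buffer containing human serum at 1:15 dilution; Timing: 1 h at 37 °C; Replication: two different pools per compound.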
# Ec RNAP inh: E. coli RNAP inhibitors, biochemical; DNA-directed RNA polymerase subunit beta (Escherichia coli (strain K12)), P0A8V2; E. coli RNA polymerase, fluorescence transcription assay; inhibition, %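 (tested at 10 µM)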; 0.2% of 62,000 active; in the data active = inhibition above about 20%;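 also: 0% = enzyme without compound and 100% = no enzyme blank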
# Spn DPM-DC inh: S. pneumoniae DPM-DC inhibitors, primary screen, biochemical, PK/LDH-coupled NADH fluorescence; diphosphomevalonate decarboxylase (Streptococcus pneumoniae D39); purified DPM-DC; calls only at 10 µM; 0.49% of 65,000 active; AID 556, 2006;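 active = the 320 compounds with the highest percent inhibition in the single-dose primary screen, excluding strongly autofluorescent ones, cut at about 32% in these data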;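 also: kinetic rate of NADH fluorescence loss reporting ADP formed by the decarboxylase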
# Spn MK inh: S. pneumoniae MK inhibitors, primary screen, biochemical, PK/LDH-coupled NADH absorbance | mevalonate kinase [Streptococcus pneumoniae D39] | purified MK, PK/LDH-coupled NADH absorbance 340 nm | inhibition, % at 10 µM | 0.48% of 65,000 active;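 active = ranked among the strongest by inhibition in the single 10 µM screen, a fixed top-ranked set picked for dose follow-up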
# Spn PMK inh: S. pneumoniae PMK inhibitors, primary screen, biochemical, mevalonate pathway, pilot trial included; inhibition, % at 10 µM; phosphomevalonate kinase (Streptococcus pneumoniae D39); 0.49% of 65,000 active; purified PMK, PK/LDH-coupled NADH absorbance 340 nm;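 active = top-ranked compounds by inhibition in the single 10 µM screen, taking a fixed number of the strongest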;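 also: 0% = full reaction with DMSO carrier and 100% = background rate without enzyme reaction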
# An asterisk follows results filed as active; i = inactive; . = no result given; + = active, no number; [ ] = dose if it differs, or a comment. Hits are enriched below; roughly 1.5% of the tested compounds scored in any of these assays.
SMILES,TNAP act DEA,AP ELISA ortho,Ec RNAP inh,Spn DPM-DC inh,Spn MK inh,Spn PMK inh
CCOC(=O)c1cncn1C(C)c1ccccc1 (stereo not given),0.9,19,0,i,6,0
CCn1nc(-c2ccccc2)nc2c(=O)n(C)c(=O)nc1-2,0.8,6,1,+,11,11
CCOC(C(=O)OCC(O)CN(CC)CC)(c1ccccc1)c1ccccc1 (stereo not given),0.9,-7,22*,i,6,11
CCCC12CN3CC(CCC)(CN(C1)C3c1ccccn1)C2=O (stereo not given),0.9,13,9,.,.,.
CCOC(=O)c1cc2c(cn1)[nH]c1ccccc12,0.8,14,6,+[fluoresces],9,9
O=c1c2ccccc2[se]n1-c1ccccc1,0.9,-2,37*,+,72*,100*
COc1cc(C)c(CN2CCN(c3ccccc3)CC2)cc1C,0.9,5,4,i,49*,8
COc1ccc(-c2cc(C(F)(F)F)n3nc(C(=O)N4CCC5(CC4)OCCO5)cc3n2)cc1OC,1,9,7,+,5,9
Oc1ccc(Br)cc1CN1CCN(c2ccccc2)CC1,0.9,8,9,i,3,0
Cc1cc(OCC(=O)Nc2c(C)n(C)n(-c3ccccc3)c2=O)c2c3c(c(=O)oc2c1)CCC3,0.9,0,6,i,2,10
CCC1CCCCN1P(=O)(c1ccc(C)o1)C(C)(C)C (stereo not given),1,23,-3,i,9,6
O=C(c1cc2ccccn2n1)N1CCC2(CC1)OCCO2,0.9,13,2,i,0,8
